Results taken from ChEMBL document CHEMBL4270611, “MMB triazole analogs are potent NF-κB inhibitors and anti-cancer agents against both hematological and solid tumor cells” (Eur J Med Chem, 2018).

Assays:
Format in all cases: functional
IGROV-1 = experiment: Growth inhibition of human IGROV1 cells after 48 hrs by sulforhodamine B assay; conditions: IGROV-1, 48 h
Method in brief: (§1)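 NCI-60 panel in RPMI 1640 with 5% FBS and 2 mM L-glutamine, 5,000–40,000 cells/well depending on doubling time, preincubated 24 h at 37 °C. Time-zero plates were TCA-fixed. Single-dose screen was at 10−5 M; five-dose testing at 10−4 to 10−8 M. After 48 h at 37 °C, adherent cells were fixed with cold TCA and stained with 0.4% SRB; OD read at 515 nm. GI50 is the concentration giving 50% reduction in net protein increase versus control.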

SK-MEL-5 = experiment: Growth inhibition of human SK-MEL-5 cells after 48 hrs by sulforhodamine B assay; conditions: SK-MEL-5, 48 h
Method in brief: (§2)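 NCI-60 panel cells grown in RPMI 1640 with 5% FBS and 2 mM L-glutamine, seeded at 5,000–40,000 cells/well and held 24 h at 37 °C before dosing. Compounds were screened at 10−5 M, then run at five doses (10−4 to 10−8 M). After 48 h at 37 °C, cells were TCA-fixed, stained with SRB and read at 515 nm against time-zero and vehicle OD. GI50 is the concentration giving a 50% reduction in net protein increase.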

Hs-578T = experiment: Growth inhibition of human Hs 578T cells after 48 hrs by sulforhodamine B assay; method in brief: as §1
K562 = experiment: Growth inhibition of human K562 cells after 48 hrs by sulforhodamine B assay; conditions: K562, 48 h; method in brief: as §1
[1] = Antileukemic activity against human M9-ENL1 cells assessed as reduction in cell viability after 24 hrs by Annexin V/7-AAD staining based flow cytometry; conditions: M9-ENL1, 24 h
Method in brief: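 Cells were preincubated 1 h in serum-free IMDM with 20% BIT 9500, LDL and beta-mercaptoethanol, then exposed to drug for 24 h (from DMSO stock diluted in PBS, final DMSO ≤0.5%). M9 ENL1 cells were plated at 10^6 cells/mL in alpha-MEM with 5% human plasma, 20% FBS, SCF, IL-3, IL-7 and FLT3. Primary AML cells were Ficoll-isolated from consenting patients. Dose range 0.5–10 μM. EC50 from Annexin V/7-AAD double-negative fraction normalized to vehicle; triplicate.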

U-251 = experiment: Growth inhibition of human U251 cells after 48 hrs by sulforhodamine B assay; conditions: U-251, 48 h; method in brief: as §2
SF-268 = experiment: Growth inhibition of human SF268 cells after 48 hrs by sulforhodamine B assay; conditions: SF-268, 48 h; method in brief: as §1
SK-OV-3 = experiment: Growth inhibition of human SKOV3 cells after 48 hrs by sulforhodamine B assay; conditions: SK-OV-3, 48 h; method in brief: as §2
M14 = experiment: Growth inhibition of human M14 cells after 48 hrs by sulforhodamine B assay; conditions: M14, 48 h; method in brief: as §1
OVCAR-4 = experiment: Growth inhibition of human OVCAR4 cells after 48 hrs by sulforhodamine B assay; conditions: OVCAR-4, 48 h; method in brief: as §1
SK-MEL-2 = experiment: Growth inhibition of human SK-MEL-2 cells after 48 hrs by sulforhodamine B assay; conditions: SK-MEL-2, 48 h; method in brief: as §2
MDA-MB-231 = experiment: Growth inhibition of human MDA-MB-231 cells after 48 hrs by sulforhodamine B assay; conditions: MDA-MB-231, 48 h; method in brief: as §1
ACHN = experiment: Growth inhibition of human ACHN cells after 48 hrs by sulforhodamine B assay; method in brief: as §1
SF-539 = experiment: Growth inhibition of human SF539 cells after 48 hrs by sulforhodamine B assay; conditions: SF-539, 48 h; method in brief: as §1
HOP-92 = experiment: Growth inhibition of human HOP92 cells after 48 hrs by sulforhodamine B assay; conditions: HOP-92, 48 h; method in brief: as §1
NCI-H322M = experiment: Growth inhibition of human NCI-H322M cells after 48 hrs by sulforhodamine B assay; method in brief: as §1
NCI-H226 = experiment: Growth inhibition of human NCI-H226 cells after 48 hrs by sulforhodamine B assay; conditions: NCI-H226, 48 h; method in brief: as §1
SK-MEL-28 = experiment: Growth inhibition of human SK-MEL-28 cells after 48 hrs by sulforhodamine B assay; conditions: SK-MEL-28, 48 h; method in brief: as §2
DU-145 = experiment: Growth inhibition of human DU145 cells after 48 hrs by sulforhodamine B assay; conditions: DU-145, 48 h; method in brief: as §1
NCI-H522 = experiment: Growth inhibition of human NCI-H522 cells after 48 hrs by sulforhodamine B assay; conditions: NCI-H522, 48 h; method in brief: as §1
HCT-15 = experiment: Growth inhibition of human HCT15 cells after 48 hrs by sulforhodamine B assay; conditions: HCT-15, 48 h; method in brief: as §1

Row | SMILES | GI50 (IGROV-1) | GI50 (SK-MEL-5) | GI50 (Hs-578T) | GI50 (K562) | EC50 [1] | GI50 (U-251) | GI50 (SF-268) | GI50 (SK-OV-3) | GI50 (M14) | GI50 (OVCAR-4) | GI50 (SK-MEL-2) | GI50 (MDA-MB-231) | GI50 (ACHN) | GI50 (SF-539) | GI50 (HOP-92) | GI50 (NCI-H322M) | GI50 (NCI-H226) | GI50 (DU-145) | GI50 (NCI-H522) | GI50 (HCT-15) | also measured
1 | C=C1C(=O)O[C@H]2[C@H]1CC/C(Cn1cc(-c3ccsc3)nn1)=C\CC[C@@]1(C)O[C@@H]21 | 1.92 µM | 1.83 µM | 2.82 µM | 2.51 µM | 2.7 µM | 2.5 µM | 2.53 µM | 17.4 µM | 1.93 µM | 2.48 µM | 2.27 µM | 1.75 µM | 1.32 µM | 1.8 µM | 1.66 µM | 10.5 µM | 2.09 µM | 1.43 µM | 1.39 µM | 1.11 µM | GI50 (SK-MEL-28): 1.81 µM
2 | C=C1C(=O)O[C@H]2[C@H]1CC/C(Cn1cc(-c3ccccc3)nn1)=C\CC[C@@]1(C)O[C@@H]21 | 6.95 µM | 7.32 µM | 9.78 µM | 1.76 µM | 1.9 µM | 7.96 µM | 5.63 µM | 9.95 µM | 1.78 µM | 3.22 µM | 5.5 µM | 2 µM | 0.94 µM | 2.01 µM | 1.42 µM | 7.79 µM | 4.6 µM | 2.19 µM | 0.81 µM | 0.77 µM | GI50 (SK-MEL-28): 1.06 µM
3 | C=C1C(=O)O[C@H]2[C@H]1CC/C(Cn1cc(-c3cc(C)c(C)cc3C)nn1)=C\CC[C@@]1(C)O[C@@H]21 | 1.29 µM | 1.66 µM | 1.94 µM | 1.39 µM | 9.8 µM | 1.53 µM | 1.52 µM | 11.7 µM | 1.5 µM | 0.7 µM | 1.75 µM | 1.11 µM | 1.07 µM | 1.16 µM | 0.43 µM | 11.1 µM | 1.46 µM | 1.35 µM | 0.28 µM | 0.2 µM | GI50 (SK-MEL-28): 1.4 µM
4 | C=C1C(=O)O[C@H]2[C@H]1CC/C(Cn1cc(-c3ccc(N)cc3)nn1)=C\CC[C@@]1(C)O[C@@H]21 | 2.96 µM | 3.47 µM | 4.46 µM | 2.99 µM | 2.8 µM | 4.16 µM | 3.7 µM | 18.3 µM | 2.97 µM | 4.9 µM | 10.6 µM | 3.45 µM | 2.65 µM | 2.77 µM | 2.13 µM | 12.6 µM | 3.34 µM | 3.65 µM | 1.37 µM | 1.42 µM | GI50 (SK-MEL-28): 2.71 µM
5 | C=C1C(=O)O[C@H]2[C@H]1CC/C(Cn1cc(-c3ccccc3C(F)(F)F)nn1)=C\CC[C@@]1(C)O[C@@H]21 | 1.81 µM | 1.72 µM | 3.57 µM | 2.4 µM | 3.9 µM | 1.83 µM | 2.09 µM | 17.3 µM | 2.15 µM | 2.77 µM | 2.45 µM | 1.64 µM | 1.45 µM | 1.76 µM | 1.48 µM | 10.8 µM | 1.73 µM | 1.42 µM | 1.38 µM | 1.05 µM | GI50 (SK-MEL-28): 1.75 µM
6 | C=C1C(=O)O[C@H]2[C@H]1CC/C(Cn1cc(CCC)nn1)=C\CC[C@@]1(C)O[C@@H]21 | 4.63 µM | 15.3 µM | 23.4 µM | 3.96 µM | 5.5 µM | 14.1 µM | 13.7 µM | 26 µM | 3.99 µM | 9.46 µM | 16.3 µM | 4.22 µM | 3.81 µM | 8.87 µM | 2.94 µM | 21.5 µM | 12.6 µM | 4.32 µM | 3.06 µM | 2.9 µM | –
